# Where “and” joins values, the source holds several entries; their conditions need not be identical. Equal entries are not always repeated.
# Test system: U2OS
# Experiment: Multiplex assay against U2OS
# Assay type: toxicity, cell-based
# Settings: human
# Procedure, shortened: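 At seeding, live cells were stained with Hoechst33342, BioTracker Green Microtubule Cytoskeleton Dye, MitoTracker Red and Annexin V Alexa Fluor 680. After compound addition they were imaged on a CQ1 microscope at 37°C and 5% CO2, and CellPathfinder machine-learning gating sorted them into Hoechst high-intensity objects or normal cells, with normal cells further split into healthy, pyknosed or fragmented nuclei and pyknosed cells into mitotic or apoptotic. Tubulin, mitochondrial-mass and membrane-permeability phenotypes are given as per cents of cells with healthy nuclei.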
# [1] = 12 h, 1 µM, compound concentration 1 uM
# [2] = 12 h, 10 µM, compound concentration 10 uM
# [3] = 24 h, 1 µM, compound concentration 1 uM
# [4] = 24 h, 10 µM, compound concentration 10 uM
# [5] = 48 h, 1 µM, compound concentration 1 uM
# [6] = 48 h, 10 µM, compound concentration 10 uM
smiles,measurement,setting,value
CCn1cnc2c(-c3ccc(F)c(-c4ccc(S(=O)(=O)CC)cc4OC)c3)cnnc21 [DARIGABAT],Population Apoptotic (%),[1],18.37% and 38.1%
same,Population Fragmented Nuclei (%),[1],2.41% and 2.26%
same,Population Healthy Nuclei (%),[1],84.49% and 81.95%
same,Population Hoechst High Intensity Objects (%),[1],0%
same,Population Membrane Permeable-Phenotype (%),[1],0.95% and 3.67%
same,Population Mitochondria Different-Phenotype (%),[1],0% and 6.42%
same,Population Mitotic Cells (%),[1],81.63% and 61.9%
same,Population Normal (%),[1],100%
same,Population Pyknosed Nuclei (%),[1],13.1% and 15.79%
same,Population Tubulin-Different-Phenotype (%),[1],1.58% and 0.92%
same,Total Cell Count,[1],374 and 133
same,Population Apoptotic (%),[2],35.44% and 27.5%
same,Population Fragmented Nuclei (%),[2],2.35% and 3.87%
same,Population Healthy Nuclei (%),[2],74.41% and 70.32%
same,Population Hoechst High Intensity Objects (%),[2],0% and 0.64%
same,Population Membrane Permeable-Phenotype (%),[2],3.95% and 3.67%
same,Population Mitotic Cells (%),[2],64.56% and 72.5%
same,Population Normal (%),[2],100% and 99.36%
same,Population Pyknosed Nuclei (%),[2],25.81%
same,Total Cell Count,[2],340 and 156
same,Population Apoptotic (%),[3],28.12% and 48%
same,Population Fragmented Nuclei (%),[3],1.34% and 1.64%
same,Population Healthy Nuclei (%),[3],86.42% and 84.7%
same,Population Hoechst High Intensity Objects (%),[3],0%
same,Population Membrane Permeable-Phenotype (%),[3],0.66% and 4.52%
same,Population Mitochondria Different-Phenotype (%),[3],0% and 1.94%
same,Population Mitotic Cells (%),[3],71.88% and 52%
same,Population Normal (%),[3],100%
same,Population Pyknosed Nuclei (%),[3],12.24% and 13.66%
same,Population Tubulin-Different-Phenotype (%),[3],2.21% and 0%
same,Total Cell Count,[3],523 and 183
same,Population Apoptotic (%),[4],49.55% and 36%
same,Population Fragmented Nuclei (%),[4],3.86% and 1.2%
same,Population Healthy Nuclei (%),[4],67.61% and 68.67%
same,Population Hoechst High Intensity Objects (%),[4],0%
same,Population Membrane Permeable-Phenotype (%),[4],3.04% and 5.26%
same,Population Mitotic Cells (%),[4],50.45% and 64%
same,Population Normal (%),[4],100%
same,Population Pyknosed Nuclei (%),[4],28.53% and 30.12%
same,Population Tubulin-Different-Phenotype (%),[4],11.79% and 2.63%
same,Total Cell Count,[4],389 and 166
same,Population Apoptotic (%),[5],49.52% and 51.28%
same,Population Fragmented Nuclei (%),[5],5.85% and 2.9%
same,Population Healthy Nuclei (%),[5],81.07% and 82.97%
same,Population Hoechst High Intensity Objects (%),[5],0%
same,Population Membrane Permeable-Phenotype (%),[5],0.61% and 2.62%
same,Population Mitochondria Different-Phenotype (%),[5],0% and 3.49%
same,Population Mitotic Cells (%),[5],50.48% and 48.72%
same,Population Normal (%),[5],100%
same,Population Pyknosed Nuclei (%),[5],13.08% and 14.13%
same,Population Tubulin-Different-Phenotype (%),[5],1.84% and 0.87%
same,Total Cell Count,[5],803 and 276
same,Population Apoptotic (%),[6],64.56% and 67.12%
same,Population Fragmented Nuclei (%),[6],3.84% and 5.23%
same,Population Healthy Nuclei (%),[6],52.88% and 47.06%
same,Population Hoechst High Intensity Objects (%),[6],0%
same,Population Membrane Permeable-Phenotype (%),[6],7.25% and 11.11%
same,Population Mitotic Cells (%),[6],35.44% and 32.88%
same,Population Normal (%),[6],100%
same,Population Pyknosed Nuclei (%),[6],43.29% and 47.71%
same,Population Tubulin-Different-Phenotype (%),[6],24.87% and 11.11%
same,Total Cell Count,[6],365 and 153
O=C(NCCO)c1cccc(-c2cc(Nc3ccc(OC(F)(F)F)cc3)ncn2)c1,Population Apoptotic (%),[1],64% and 84%
same,Population Fragmented Nuclei (%),[1],13% and 15%
same,Population Healthy Nuclei (%),[1],72% and 73%
same,Population Hoechst High Intensity Objects (%),[1],1%
same,Population Membrane Permeable-Phenotype (%),[1],3% and 4%
same,Population Mitochondria Different-Phenotype (%),[1],3%
same,Population Mitotic Cells (%),[1],35% and 15%
same,Population Normal (%),[1],98%
same,Population Pyknosed Nuclei (%),[1],13% and 10%
same,Population Tubulin-Different-Phenotype (%),[1],1% and 4%
same,Total Cell Count,[1],213 and 128
same,Population Apoptotic (%),[2],84% and 100%
same,Population Fragmented Nuclei (%),[2],21% and 20%
same,Population Healthy Nuclei (%),[2],66% and 68%
same,Population Hoechst High Intensity Objects (%),[2],4% and 2%
same,Population Membrane Permeable-Phenotype (%),[2],9%
same,Population Mitochondria Different-Phenotype (%),[2],7% and 15%
same,Population Mitotic Cells (%),[2],15% and 0%
same,Population Normal (%),[2],95% and 97%
same,Population Pyknosed Nuclei (%),[2],12%
same,Population Tubulin-Different-Phenotype (%),[2],6% and 3%
same,Population Apoptotic (%),[3],70% and 86%
same,Population Fragmented Nuclei (%),[3],16% and 20%
same,Population Healthy Nuclei (%),[3],73% and 69%
same,Population Hoechst High Intensity Objects (%),[3],1%
same,Population Membrane Permeable-Phenotype (%),[3],3% and 7%
same,Population Mitochondria Different-Phenotype (%),[3],3% and 5%
same,Population Mitotic Cells (%),[3],29% and 13%
same,Population Normal (%),[3],98%
same,Population Pyknosed Nuclei (%),[3],9%
same,Population Tubulin-Different-Phenotype (%),[3],2% and 4%
same,Total Cell Count,[3],256 and 156
same,Population Apoptotic (%),[4],82% and 100%
same,Population Fragmented Nuclei (%),[4],22% and 15%
same,Population Healthy Nuclei (%),[4],64% and 78%
same,Population Hoechst High Intensity Objects (%),[4],4% and 1%
same,Population Membrane Permeable-Phenotype (%),[4],6% and 12%
same,Population Mitochondria Different-Phenotype (%),[4],3% and 13%
same,Population Mitotic Cells (%),[4],17% and 0%
same,Population Normal (%),[4],95% and 98%
same,Population Pyknosed Nuclei (%),[4],12% and 5%
same,Population Tubulin-Different-Phenotype (%),[4],1% and 4%
same,Population Apoptotic (%),[5],88% and 96%
same,Population Fragmented Nuclei (%),[5],15% and 20%
same,Population Healthy Nuclei (%),[5],75% and 65%
same,Population Hoechst High Intensity Objects (%),[5],2%
same,Population Membrane Permeable-Phenotype (%),[5],6% and 9%
same,Population Mitochondria Different-Phenotype (%),[5],3% and 4%
same,Population Mitotic Cells (%),[5],11% and 3%
same,Population Normal (%),[5],97%
same,Population Pyknosed Nuclei (%),[5],8% and 14%
same,Population Tubulin-Different-Phenotype (%),[5],4% and 6%
same,Total Cell Count,[5],417 and 206
same,Population Apoptotic (%),[6],92% and 91%
same,Population Fragmented Nuclei (%),[6],18% and 26%
same,Population Healthy Nuclei (%),[6],72% and 64%
same,Population Hoechst High Intensity Objects (%),[6],3% and 2%
same,Population Membrane Permeable-Phenotype (%),[6],8% and 5%
same,Population Mitochondria Different-Phenotype (%),[6],3% and 7%
same,Population Mitotic Cells (%),[6],7% and 8%
same,Population Normal (%),[6],96% and 97%
same,Population Pyknosed Nuclei (%),[6],9% and 8%
same,Population Tubulin-Different-Phenotype (%),[6],6% and 1%
Cc1sc2c(c1C)C(c1ccc(Cl)cc1)=N[C@H](CC(=O)OC(C)(C)C)c1nnc(C)n1-2,Population Apoptotic (%),[1],81% and 71%
same,Population Fragmented Nuclei (%),[1],28% and 16%
same,Population Healthy Nuclei (%),[1],63% and 77%
same,Population Hoechst High Intensity Objects (%),[1],2% and 4%
same,Population Membrane Permeable-Phenotype (%),[1],7%
same,Population Mitochondria Different-Phenotype (%),[1],4% and 2%
same,Population Mitotic Cells (%),[1],18% and 28%
same,Population Normal (%),[1],97% and 95%
same,Population Pyknosed Nuclei (%),[1],8% and 6%
same,Population Tubulin-Different-Phenotype (%),[1],4%
same,Total Cell Count,[1],256 and 120
same,Population Apoptotic (%),[2],51% and 90%
same,Population Fragmented Nuclei (%),[2],32% and 22%
same,Population Healthy Nuclei (%),[2],56% and 68%
same,Population Hoechst High Intensity Objects (%),[2],2% and 0%
same,Population Mitochondria Different-Phenotype (%),[2],35% and 24%
same,Population Normal (%),[2],97% and 100%
same,Population Pyknosed Nuclei (%),[2],11% and 8%
same,Total Cell Count,[2],240 and 118
same,Population Apoptotic (%),[3],77% and 75%
same,Population Fragmented Nuclei (%),[3],22% and 20%
same,Population Healthy Nuclei (%),[3],69% and 70%
same,Population Hoechst High Intensity Objects (%),[3],0% and 3%
same,Population Membrane Permeable-Phenotype (%),[3],5%
same,Population Mitochondria Different-Phenotype (%),[3],1% and 2%
same,Population Mitotic Cells (%),[3],22% and 25%
same,Population Normal (%),[3],99% and 96%
same,Population Pyknosed Nuclei (%),[3],7% and 8%
same,Population Tubulin-Different-Phenotype (%),[3],1% and 2%
same,Total Cell Count,[3],280 and 149
same,Population Apoptotic (%),[4],83% and 76%
same,Population Fragmented Nuclei (%),[4],29% and 24%
same,Population Healthy Nuclei (%),[4],57% and 65%
same,Population Hoechst High Intensity Objects (%),[4],2% and 0%
same,Population Membrane Permeable-Phenotype (%),[4],17% and 7%
same,Population Mitochondria Different-Phenotype (%),[4],17% and 25%
same,Population Mitotic Cells (%),[4],16% and 23%
same,Population Normal (%),[4],97% and 99%
same,Population Pyknosed Nuclei (%),[4],13% and 10%
same,Population Tubulin-Different-Phenotype (%),[4],8% and 3%
same,Total Cell Count,[4],280 and 130
same,Population Apoptotic (%),[5],77% and 96%
same,Population Fragmented Nuclei (%),[5],20% and 21%
same,Population Healthy Nuclei (%),[5],72% and 64%
same,Population Hoechst High Intensity Objects (%),[5],1% and 3%
same,Population Membrane Permeable-Phenotype (%),[5],5% and 7%
same,Population Mitochondria Different-Phenotype (%),[5],2% and 7%
same,Population Normal (%),[5],98% and 96%
same,Population Pyknosed Nuclei (%),[5],6% and 14%
same,Population Tubulin-Different-Phenotype (%),[5],2% and 5%
same,Total Cell Count,[5],415 and 228
same,Population Apoptotic (%),[6],86% and 89%
same,Population Fragmented Nuclei (%),[6],23% and 20%
same,Population Healthy Nuclei (%),[6],57% and 68%
same,Population Hoechst High Intensity Objects (%),[6],2% and 1%
same,Population Membrane Permeable-Phenotype (%),[6],11%
same,Population Mitochondria Different-Phenotype (%),[6],7% and 8%
same,Population Mitotic Cells (%),[6],13% and 10%
same,Population Normal (%),[6],97% and 98%
same,Population Pyknosed Nuclei (%),[6],18% and 11%
same,Population Tubulin-Different-Phenotype (%),[6],5% and 3%
same,Total Cell Count,[6],342 and 174

# From ChEMBL document CHEMBL5724801, “EUbOPEN Chemogenomics Library - Multiplex” (2024)
